Consider eleven molecules from ChEMBL document CHEMBL1125106, “1-(Thienylalkyl)imidazole-2(3H)-thiones as potent competitive inhibitors of dopamine beta-hydroxylase” (J Med Chem, 1990).

Assay [1] concerns Rattus norvegicus. Briefly: Mean arterial blood pressure was determined in SHR (spontaneous hypertensive rat) with control at a peroral dose of 100 mg/kg. It is filed as functional. Conditions: route oral. In a few lines:
(§1)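 Conscious SHR with a carotid catheter externalized at the nape, allowed about 48 h to recover from surgery. Dosed po at 09:00 with vehicle (50% PEG 400) or compound suspension, with treatments reversed the next day in a cross-over design. Mean arterial pressure recorded as 5 min averages and compared with vehicle by paired t test (mean ± SEM, p<0.05).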

Assay [2] deals with Rattus norvegicus. Nature of the assay: Mean arterial blood pressure was determined in SHR (spontaneous hypertensive rat) with administration at the dose of 100 mg/kg (po). It is filed as functional. The method in brief: as §1
In assay [3] the test system is Rattus norvegicus. Nature of the assay: Mean arterial blood pressure was determined in SHR (spontaneous hypertensive rat) with control at a peroral dose of 50 mg/kg. It is filed as functional. Conditions: route oral. In a few lines: as §1
In assay [4] the test system is Rattus norvegicus. Nature of the assay: Mean arterial blood pressure was determined in SHR (spontaneous hypertensive rat) with control at a peroral dose of 25 mg/kg. It is filed as functional. To be noted: route oral. In a few lines: as §1
A short description of assay [5]: Antihypertensive activity determined as ability to increase tissue DA/NE ratio of mesenteric artery 6 hr after oral administration in fasted SHR (spontaneous hypertensive rat). Format: functional. In a few lines:
(§2)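 Male fasted SHR given compound orally as a suspension in 50% PEG 400 (0.4 mL/100 g), or vehicle alone. Killed 6 h after dosing. Mesenteric artery homogenized in 0.2 M HClO4 with DTT, EGTA and DHBA internal standard. Catecholamines adsorbed on alumina, eluted with 0.1 M H3PO4, and DA and NE quantified by reverse-phase HPLC. Ratio reported as mean ± SD and compared with vehicle by 2-tailed t test.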

Assay [6] in a line: Antihypertensive activity was determined by its ability to increase DA/NE ratio of mesenteric artery 6 hr after oral administration in fasted SHR (spontaneous hypertensive rat) at the dose of 100 mg/kg (po). It is filed as functional. The method in brief:
as §2

The target in assay [7] is T1, Dopamine beta-hydroxylase (Bos taurus, UniProt P15101).
T1 sequence (P15101 whole entry): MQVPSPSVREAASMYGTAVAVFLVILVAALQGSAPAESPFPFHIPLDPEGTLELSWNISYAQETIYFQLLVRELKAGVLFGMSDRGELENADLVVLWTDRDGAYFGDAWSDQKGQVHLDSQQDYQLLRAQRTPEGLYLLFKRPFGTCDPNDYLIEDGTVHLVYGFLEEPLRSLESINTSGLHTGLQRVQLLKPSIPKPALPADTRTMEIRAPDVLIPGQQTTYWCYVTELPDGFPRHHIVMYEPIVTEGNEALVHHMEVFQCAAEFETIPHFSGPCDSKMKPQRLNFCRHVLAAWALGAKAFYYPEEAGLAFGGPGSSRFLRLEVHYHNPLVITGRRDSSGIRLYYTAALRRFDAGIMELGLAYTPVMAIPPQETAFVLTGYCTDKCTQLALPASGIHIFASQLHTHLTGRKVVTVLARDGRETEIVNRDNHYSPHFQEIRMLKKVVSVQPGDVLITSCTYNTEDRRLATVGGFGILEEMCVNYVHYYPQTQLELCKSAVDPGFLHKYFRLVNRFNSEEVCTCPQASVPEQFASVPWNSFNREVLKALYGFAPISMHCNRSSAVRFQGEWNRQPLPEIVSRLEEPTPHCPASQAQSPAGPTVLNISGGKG
Briefly: Inhibitory activity against bovine adrenal dopamine beta-hydroxylase (DBH). The method in brief:
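Commercial bovine DBH, assayed by oxygen consumption on an oxygen electrode at 25.0 °C. Mixture contained 2 mM ascorbic acid, 10 mM sodium fumarate, catalase and 10 mM tyramine in 0.1 M sodium acetate pH 5.0. Rates corrected for nonenzymatic ascorbate oxidation. IC50 from duplicates in at least three separate experiments, mean ± SD.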

Assay [8] deals with Rattus norvegicus. Nature of the assay: Mean arterial blood pressure was determined in SHR (spontaneous hypertensive rat) with administration at peroral dose of 50 mg/kg. To be noted: route oral. Format: functional. The method in brief: as §1
The subject of assay [9] is Rattus norvegicus. Nature of the assay: Duration of activity of compound in SHR (spontaneous hypertensive rat) at the dose of 100 mg/kg (po). It is filed as functional. In a few lines:
as §1

Assay [10] concerns Rattus norvegicus. Nature of the assay: Mean arterial blood pressure was determined in SHR (spontaneous hypertensive rat) with administration at peroral dose of 25 mg/kg. Format: functional. Conditions: route oral. In a few lines:
as §1

Assay [11] can be described thus: Antihypertensive activity was determined by its ability to increase DA/NE ratio of mesenteric artery 6 hr after oral administration in fasted SHR at the dose of 50 mg/kg (po). It is filed as functional. In a few lines: as §2
Assay [12] concerns Rattus norvegicus. Briefly: Duration of activity of compound in SHR (spontaneous hypertensive rat) at the dose of 25 mg/kg (po). Format: functional. The method in brief:
as §1

The nature of assay [13]: Antihypertensive activity as ability to increase tissue DA/NE ratio of mesenteric artery 6 hr after oral administration in fasted SHR (spontaneous hypertensive rat) at the dose of 25 mg/kg (po). It is filed as functional. The method in brief: as §2
Assay [14] concerns Rattus norvegicus. Nature of the assay: Duration of activity of compound in SHR (spontaneous hypertensive rat) at the dose of 50 mg/kg (po). It is filed as functional. The method in brief: as §1
Assay [15] can be described thus: DBH (dopamine beta-hydroxylase) activity expressed as Ki value determined by degree to which compound inhibited conversion of tyramine to octopamine. In a few lines:
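Bovine adrenal medulla DBH, purified in-house (sp act. 44 µmol/min/mg). Incubated at 37 °C, atmospheric pressure, in 0.2 M acetate pH 5.5 with 10 mM ascorbate, 20 mM fumarate, […] and 1300 units catalase. Octopamine formed from tyramine measured by reverse-phase HPLC with fluorescence detection (ex 275, em 315 nm). Six inhibitor and four substrate concentrations tested, DMSO ≤3% final, duplicates; Ki from Dixon analysis.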

For orientation: IC50 means the concentration that gives 50% inhibition. Read a low IC50 as inhibition by little substance. One may read the Ki as the dissociation constant of the complex between target and ligand, obtained from inhibition or displacement. The low end stands for tighter binding, the high end for weaker binding. In the case of `Sc1nccn1CCc1cccs1`, the “Mean arterial blood pressure” value in the assay on Rattus norvegicus [1] is listed as 170 mmHg; in the assay on Rattus norvegicus [2], 126 mmHg; with Rattus norvegicus [3] it was 172 mmHg; with Rattus norvegicus [4], 148 mmHg; in the assay with Rattus norvegicus [8], 137 mmHg; with Rattus norvegicus [10], 137 mmHg. The DA/NE ratio in assay [5] is on record as 0.072; in [6], 0.333; in assay [11], 0.269; in assay [13], 0.214. The molecule further registered an IC50 in assay [7] of 114 nM. The Duration with Rattus norvegicus [9] was 20 h; in the assay with Rattus norvegicus [12] it was below 1 h; with Rattus norvegicus [14] it was 8 h. Further, the Ki in [15] worked out at 25.5 nM.
Regarding `Fc1cc(F)cc(Cn2cc[nH]c2=S)c1`, the half-maximal inhibitory concentration (IC50) in assay [7] was determined as 210 nM. The same molecule had a Ki in [15] of 60 nM.
Molecule `Sc1nccn1Cc1cccs1` returned an IC50 in assay [7] of 4800 nM. This molecule also displayed a Ki in assay [15] of 740 nM.
Molecule `Fc1ccc(Cn2ccnc2S)s1` registered an IC50 in [7] of 4600 nM.
In the case of `Sc1nccn1CCCCc1cccs1`, in assay [7], the midpoint of inhibition, the IC50, lay at 3600 nM. Also, in [15], the Ki was 1400 nM.
On to `Sc1nccn1CCc1ccsc1`, for which the IC50 in [7] amounted to 130 nM. Also, the Ki in [15] worked out at 25 nM.
For the molecule `Sc1nccn1CCCc1cccs1`, the midpoint of inhibition in assay [7], the IC50, lay at 1900 nM. In assay [15], this molecule had a Ki of 480 nM.
Taken in the same sequence, the figures for `Cc1ccc(CCn2ccnc2S)s1` were 491 nM and 160 nM.
In assay [7], `Sc1nccn1Cc1ccsc1` showed an IC50 of 5300 nM.
On the same count and under the same terms, the value for `S=c1[nH]ccn1Cc1ccco1` was 6300 nM.
On the same count and under the same terms, the value for `Sc1nccn1Cc1ccc(Cl)s1` was 1000 nM.
